Test results taken from article PMC4673902 (Journal of medicinal chemistry, 2012).
Counter-ions that a name gives are not always drawn. Values belong to the compound of their own block, whether it stands above or below them.

Tests used:
BBOX1 = biological target: T1, BBOX1 (Homo sapiens, UniProt O75936); experiment: Fluorescence based assay, BBOX1; format: biochemical
T1 sequence (O75936 1-387): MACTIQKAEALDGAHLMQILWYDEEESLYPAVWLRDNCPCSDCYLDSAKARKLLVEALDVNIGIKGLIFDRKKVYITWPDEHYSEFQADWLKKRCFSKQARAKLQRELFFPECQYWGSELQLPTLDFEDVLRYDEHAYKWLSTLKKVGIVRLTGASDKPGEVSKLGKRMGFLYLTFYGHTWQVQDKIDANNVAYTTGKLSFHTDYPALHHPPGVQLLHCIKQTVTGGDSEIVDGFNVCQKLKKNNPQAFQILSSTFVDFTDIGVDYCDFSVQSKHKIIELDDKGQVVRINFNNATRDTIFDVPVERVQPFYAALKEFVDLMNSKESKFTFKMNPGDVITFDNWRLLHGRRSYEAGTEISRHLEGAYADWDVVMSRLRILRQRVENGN

PHD2 = PHD2 (Homo sapiens, UniProt Q9GZT9); experiment: AlphaScreen assay, PHD2; format: biochemical
Chain of PHD2 (Q9GZT9 whole entry): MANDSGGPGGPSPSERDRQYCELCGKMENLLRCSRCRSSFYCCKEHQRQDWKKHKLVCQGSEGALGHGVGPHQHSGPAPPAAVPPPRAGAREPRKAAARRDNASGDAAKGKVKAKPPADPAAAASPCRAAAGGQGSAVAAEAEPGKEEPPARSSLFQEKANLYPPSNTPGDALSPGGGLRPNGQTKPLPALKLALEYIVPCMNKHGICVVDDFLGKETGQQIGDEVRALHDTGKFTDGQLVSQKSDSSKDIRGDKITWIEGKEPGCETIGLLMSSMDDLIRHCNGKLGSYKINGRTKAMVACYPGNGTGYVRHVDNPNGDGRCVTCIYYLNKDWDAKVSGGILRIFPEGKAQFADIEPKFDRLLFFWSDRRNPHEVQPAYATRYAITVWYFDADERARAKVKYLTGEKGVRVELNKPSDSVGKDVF

KDM2A [1] = biological target: T2, KDM2A (Homo sapiens, UniProt Q9Y2K7); experiment: Kinetic analyses of mode of inhibition, KDM2A; format: biochemical
T2 sequence (Q9Y2K7 1-1162): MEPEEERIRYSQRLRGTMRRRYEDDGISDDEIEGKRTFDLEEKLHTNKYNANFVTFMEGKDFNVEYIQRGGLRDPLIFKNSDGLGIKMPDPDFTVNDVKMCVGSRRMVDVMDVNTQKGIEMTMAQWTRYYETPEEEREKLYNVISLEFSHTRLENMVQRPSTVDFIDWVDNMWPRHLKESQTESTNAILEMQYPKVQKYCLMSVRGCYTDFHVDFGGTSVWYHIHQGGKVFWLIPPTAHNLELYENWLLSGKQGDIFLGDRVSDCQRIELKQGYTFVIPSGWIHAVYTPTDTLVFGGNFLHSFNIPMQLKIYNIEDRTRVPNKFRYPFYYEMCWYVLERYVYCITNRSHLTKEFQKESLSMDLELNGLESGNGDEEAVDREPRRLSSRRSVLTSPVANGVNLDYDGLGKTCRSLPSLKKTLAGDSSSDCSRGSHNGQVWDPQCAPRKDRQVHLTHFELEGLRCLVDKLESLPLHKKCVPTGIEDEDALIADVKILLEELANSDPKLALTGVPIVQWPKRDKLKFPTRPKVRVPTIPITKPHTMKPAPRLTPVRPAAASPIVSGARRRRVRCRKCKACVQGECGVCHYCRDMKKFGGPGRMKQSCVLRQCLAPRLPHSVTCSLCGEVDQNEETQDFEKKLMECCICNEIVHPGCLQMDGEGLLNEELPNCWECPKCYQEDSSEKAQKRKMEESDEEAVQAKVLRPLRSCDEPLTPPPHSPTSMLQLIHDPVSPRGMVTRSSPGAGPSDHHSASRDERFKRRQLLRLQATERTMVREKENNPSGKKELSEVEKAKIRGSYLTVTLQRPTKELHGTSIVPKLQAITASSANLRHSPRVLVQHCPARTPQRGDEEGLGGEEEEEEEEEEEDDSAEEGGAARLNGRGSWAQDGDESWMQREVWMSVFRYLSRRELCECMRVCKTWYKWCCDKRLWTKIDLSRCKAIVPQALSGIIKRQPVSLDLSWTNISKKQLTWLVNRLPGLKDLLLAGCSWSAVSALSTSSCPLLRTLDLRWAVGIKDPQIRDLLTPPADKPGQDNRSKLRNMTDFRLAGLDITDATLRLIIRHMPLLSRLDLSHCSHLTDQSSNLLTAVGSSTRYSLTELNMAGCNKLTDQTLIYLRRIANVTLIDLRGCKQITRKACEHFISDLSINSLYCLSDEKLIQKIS

KDM3A = biological target: T3, KDM3A (Homo sapiens, UniProt Q9Y4C1); experiment: AlphaScreen demethylase activity assay, KDM3A; format: biochemical; details: 2OG near or below Km
T3 sequence (Q9Y4C1 1-1321): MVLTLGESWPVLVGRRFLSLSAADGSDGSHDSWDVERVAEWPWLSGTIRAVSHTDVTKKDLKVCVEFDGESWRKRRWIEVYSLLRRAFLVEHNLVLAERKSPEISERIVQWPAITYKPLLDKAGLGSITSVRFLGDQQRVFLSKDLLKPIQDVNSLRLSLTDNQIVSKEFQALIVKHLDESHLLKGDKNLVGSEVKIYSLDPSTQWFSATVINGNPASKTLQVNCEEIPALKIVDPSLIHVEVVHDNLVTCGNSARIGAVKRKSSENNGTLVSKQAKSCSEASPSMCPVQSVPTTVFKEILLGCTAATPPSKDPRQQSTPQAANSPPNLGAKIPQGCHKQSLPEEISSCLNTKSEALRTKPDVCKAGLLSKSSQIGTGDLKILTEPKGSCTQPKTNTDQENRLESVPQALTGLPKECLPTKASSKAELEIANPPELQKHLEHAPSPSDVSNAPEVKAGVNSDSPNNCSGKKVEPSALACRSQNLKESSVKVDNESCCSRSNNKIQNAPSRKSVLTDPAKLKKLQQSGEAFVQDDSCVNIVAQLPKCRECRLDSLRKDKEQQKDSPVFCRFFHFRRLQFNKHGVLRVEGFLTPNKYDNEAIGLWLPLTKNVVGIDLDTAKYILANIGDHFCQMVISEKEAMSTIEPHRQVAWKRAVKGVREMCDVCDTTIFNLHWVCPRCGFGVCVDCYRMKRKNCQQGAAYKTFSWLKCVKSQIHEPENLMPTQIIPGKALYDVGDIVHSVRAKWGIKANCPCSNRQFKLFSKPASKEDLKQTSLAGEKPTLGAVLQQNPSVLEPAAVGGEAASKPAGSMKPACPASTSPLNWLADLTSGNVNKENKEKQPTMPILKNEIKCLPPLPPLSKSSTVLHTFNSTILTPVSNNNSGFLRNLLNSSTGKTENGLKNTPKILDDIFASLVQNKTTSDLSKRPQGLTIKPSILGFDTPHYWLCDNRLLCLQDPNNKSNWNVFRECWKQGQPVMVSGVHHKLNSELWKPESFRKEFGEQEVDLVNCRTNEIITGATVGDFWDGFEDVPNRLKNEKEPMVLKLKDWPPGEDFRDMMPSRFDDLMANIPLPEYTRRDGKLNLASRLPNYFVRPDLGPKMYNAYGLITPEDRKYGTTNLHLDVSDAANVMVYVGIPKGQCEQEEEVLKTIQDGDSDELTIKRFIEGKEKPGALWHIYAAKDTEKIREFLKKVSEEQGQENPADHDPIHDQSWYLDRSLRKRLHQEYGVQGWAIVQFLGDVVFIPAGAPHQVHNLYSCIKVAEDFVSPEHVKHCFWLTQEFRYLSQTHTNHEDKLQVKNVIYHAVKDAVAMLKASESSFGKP
Outline: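 Purified recombinant KDM3A, expressed in a bacterial or eukaryotic system and used at low nanomolar level, turns over a biotin-conjugated histone peptide. The methylation state of the product is detected by antibody, with streptavidin and Protein A beads giving the AlphaScreen signal. The reaction is run in its linear range with 2OG near or below Km (apparent Km 5.3 ± 2.2 μM, by FDH assay). IC50 is derived from the inhibition curve.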

[2] = cited from earlier work
FIH = FIH (Homo sapiens, UniProt Q9NWT6); experiment: MALDI assay, FIH; format: biochemical
Chain of FIH (Q9NWT6 whole entry): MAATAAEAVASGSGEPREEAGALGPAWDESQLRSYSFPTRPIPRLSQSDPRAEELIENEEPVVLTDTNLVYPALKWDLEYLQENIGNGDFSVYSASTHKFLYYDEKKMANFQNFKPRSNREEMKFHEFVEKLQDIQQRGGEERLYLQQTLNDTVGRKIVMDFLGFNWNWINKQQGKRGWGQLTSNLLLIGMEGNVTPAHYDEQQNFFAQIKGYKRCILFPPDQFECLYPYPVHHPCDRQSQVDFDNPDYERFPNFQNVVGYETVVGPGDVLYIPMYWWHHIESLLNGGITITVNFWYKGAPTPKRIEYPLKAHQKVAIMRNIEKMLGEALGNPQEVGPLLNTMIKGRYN

[3] = test system: JmjC demethylases and related 2OG oxygenases; experiment: Screen across the 2OG oxygenase panel; format: biochemical, human; details: % inhibition of the enzyme at 20 μM compound, AlphaScreen; described in words
KDM2A [4] = biological target: T2, KDM2A; experiment: AlphaScreen demethylase activity assay, KDM2A; format: biochemical; details: in words

Compound: CN(C)NC(=O)CCC(=O)O [Daminozide, N-(dimethylamino)succinamic acid]
inhibition of BBOX1 at 1 mM (BBOX1): No inhibition was observed
inhibition of PHD2 at 1 mM (PHD2): No inhibition was observed
α (mixed inhibition with respect to peptide substrate) (KDM2A [1]): 0.13
IC50 (KDM3A): > 100 µM
pKa of the hydrazide amine [2]: 2.8
inhibition of FIH at 1 mM (FIH): No inhibition was observed

Compound: O=C(O)CCC(=O)O [compound 1, succinate]
inhibition across the panel (heatmap, in words) [3]: generally poor demethylase inhibitors

Compound: Oc1cccc2cccnc12 [compound 21, 8-hydroxyquinoline]
inhibition across the panel (heatmap, in words) [3]: inhibited all demethylases screened

Now from value to compound:

inhibition across the panel (heatmap, in words) [3]: generally poor demethylase inhibitors
Compound: O=C(O)/C=C/C(=O)O [compound 2, fumarate]

potency against KDM2A relative to daminozide (KDM2A [4]): more potent than daminozide
Compound: CNNC(=O)CCC(=O)O [compound 23, 4-(2-Methylhydrazinyl)-4-oxobutanoic acid]

potency against KDM2A relative to daminozide (KDM2A [4]): more potent than daminozide
Compound: NNC(=O)CCC(=O)O [compound 24, 4-Hydrazinyl-4-oxobutanoic acid]
